ChEMBL document CHEMBL1153955, “Indolylarylsulfones bearing natural and unnatural amino acids. Discovery of potent inhibitors of HIV-1 non-nucleoside wild type and resistant mutant strains reverse transcriptase and coxsackie B4 virus” (J Med Chem, 2009)

Legend:
[1] = system: Human respirovirus 3; assay: Antiviral activity against Parainfluenza virus type 3 in african green monkey Vero cells assessed as protection against virus-induced cytopathicity; type: functional, organism-based; conditions: Human respirovirus 3, Vero
Method in brief: (§1)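 Confluent cell monolayers inoculated with 100 CCID₅₀ virus. After 1-2 h adsorption, residual virus removed and cultures incubated with varying compound concentrations. Cytopathicity scored once it reached completion in untreated infected controls. EC₅₀ = dose reducing virus-induced cytopathogenicity by 50%.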

[2] = system: Influenza A virus; assay: Antiviral activity against influenza H1N1 virus in MDCK cells assessed as reduction of virus-induced cytopathicity by MTS method; type: functional, organism-based; conditions: Influenza A virus, H1N1, MDCK
[3] = system: L1210; assay: Antiproliferative activity against mouse L1210 cells after 2 days; type: cell-based; conditions: L1210, 48 h
Method in brief: (§2)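 Cells seeded at 5 × 10⁴ to 7.5 × 10⁴ cells/200 µL with or without serial compound dilutions; incubated at 37 °C for 2 days (L1210) or 3 days (Molt4/C8, CEM). Cell numbers counted with a Coulter counter. CC₅₀ = concentration reducing proliferation by 50% versus untreated controls, read from plots of cell number (% of control) against concentration. Means of at least two independent experiments.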

[4] = system: Influenza B virus; assay: Antiviral activity against influenza B virus in MDCK cells assessed as reduction of virus-induced cytopathicity by visual cytopathic effect scoring method; type: functional, organism-based
[5] = system: Human alphaherpesvirus 1; assay: Antiviral activity against thymidine kinase deficient and acyclovir resistant HSV1 KOS in human HEL cells assessed as protection against virus-induced cytopathicity; type: functional, organism-based; conditions: Human alphaherpesvirus 1, KOS
[6] = system: Respiratory syncytial virus; assay: Antiviral activity against RSV Long in human HeLa cells assessed as protection against virus-induced cytopathicity; type: functional, organism-based; method in brief: as §1
[7] = system: Influenza A virus; assay: Antiviral activity against influenza H1N1 virus in MDCK cells assessed as reduction of virus-induced cytopathicity by visual cytopathic effect scoring method; type: functional, organism-based
[8] = system: Mammalian orthoreovirus 1; assay: Antiviral activity against Reovirus 1 in african green monkey Vero cells assessed as protection against virus-induced cytopathicity; type: functional, organism-based; conditions: Mammalian orthoreovirus 1, Vero; method in brief: as §1
[9] = target: Human immunodeficiency virus type 1 reverse transcriptase (Human immunodeficiency virus 1, UniProt Q72547, Y181I); assay: Inhibition of HIV1 reverse transcriptase p66/p51 Y181I mutant; conditions: read-out: IC50
Method in brief: (§3)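 Substrate was 0.5 µg poly(rA)/oligo(dT) 10:1 (0.3 µM 3′-OH ends) with 10 µM [³H]dTTP, at 37 °C. Acid-precipitable radioactivity was counted on GF/C filters after TCA washes.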

[10] = system: Feline coronavirus; assay: Antiviral activity against Feline coronavirus in feline […] cells assessed as inhibition of virus-induced cytopathicity; type: functional, organism-based; conditions: Alphacoronavirus 1
[11] = system: Vaccinia virus; assay: Antiviral activity against Vaccinia virus Lederle in human HEL cells assessed as protection against virus-induced cytopathicity; type: functional, organism-based; conditions: Orthopoxvirus vaccinia
[12] = target: Human immunodeficiency virus type 1 reverse transcriptase (Human immunodeficiency virus 1, UniProt Q72547, K103N); assay: Inhibition of HIV1 reverse transcriptase p66/p51 K103N mutant; conditions: read-out: IC50; method in brief: as §3
[13] = system: Influenza A virus H3N2; assay: Antiviral activity against influenza H3N2 virus in MDCK cells assessed as reduction of virus-induced cytopathicity by MTS method; type: functional, organism-based
[14] = system: Human immunodeficiency virus 2; assay: Antiviral activity against HIV2 ROD in human CEM cells assessed as protection against virus-induced cytopathicity after 4 days; type: functional, organism-based; conditions: Human immunodeficiency virus 2, ROD, CCRF-CEM, 96 h
Method in brief: (§4)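 CEM cells (~3 × 10⁵ cells/mL) infected with ~100 CCID₅₀ per mL of HIV-1 (IIIB) or HIV-2 (ROD), then seeded into wells containing compound dilutions. After 4 days at 37 °C, syncytium (giant cell) formation was examined microscopically. EC₅₀ = concentration protecting CEM cells from HIV cytopathicity by 50%.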

[15] = Cytotoxicity against MDCK cells by MTS assay; type: cell-based, Canis lupus familiaris; conditions: dog
[16] = system: Influenza A virus H3N2; assay: Antiviral activity against influenza H3N2 virus in MDCK cells assessed as reduction of virus-induced cytopathicity by visual cytopathic effect scoring method; type: functional, organism-based
[17] = system: Human immunodeficiency virus 1; assay: Antiviral activity against HIV1 3B in human CEM cells assessed as protection against virus-induced cytopathicity after 4 days; type: functional, organism-based; conditions: Human immunodeficiency virus 1, 3B, CCRF-CEM, 96 h; method in brief: as §4
[18] = system: Human alphaherpesvirus 1; assay: Antiviral activity against HSV1 KOS in human HEL cells assessed as protection against virus-induced cytopathicity; type: functional, organism-based; conditions: Human alphaherpesvirus 1, KOS
[19] = Cytotoxicity against human HEL cells assessed as drug level causing microscopically detectable alteration of normal cell morphology after 3 days; type: cell-based
[20] = system: CCRF-CEM; assay: Antiproliferative activity against human CEM cells after 3 days; type: cell-based; conditions: 72 h; method in brief: as §2
[21] = target: Human immunodeficiency virus type 1 reverse transcriptase (Human immunodeficiency virus 1, UniProt Q72547, L100I); assay: Inhibition of HIV1 reverse transcriptase p66/p51 L100I mutant; conditions: read-out: IC50; method in brief: as §3
[22] = Cytotoxicity against african green monkey Vero cells assessed as drug level causing microscopically detectable alteration of normal cell morphology after 3 days; type: cell-based; conditions: chlorocebus sabaeus
Method in brief: (§5)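 Serial compound dilutions added to confluent HeLa or Vero monolayers. MCC = minimum concentration causing microscopically detectable alteration of cell morphology after 3 days of incubation.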

[23] = system: Vesicular stomatitis virus; assay: Antiviral activity against VSV in human HeLa cells assessed as protection against virus-induced cytopathicity; type: functional, organism-based
[24] = Antiproliferative activity against human Molt4/C8 cells after 3 days; type: cell-based; conditions: MOLT-4, 72 h; method in brief: as §2
[25] = system: Punta Toro virus; assay: Antiviral activity against Punta Toro virus in african green monkey Vero cells assessed as protection against virus-induced cytopathicity; type: functional, organism-based; method in brief: as §1
[26] = target: Human immunodeficiency virus type 1 reverse transcriptase (Human immunodeficiency virus 1, UniProt Q72547); assay: Inhibition of HIV1 reverse transcriptase p66/p51; conditions: read-out: IC50
[27] = Cytotoxicity against feline CRFK cells by MTS assay; type: cell-based, Felis catus; conditions: cat
[28] = Cytotoxicity against MDCK cells assessed as drug level causing microscopically detectable alteration of normal cell morphology; type: cell-based, Canis lupus familiaris; conditions: dog
[29] = system: Coxsackievirus B4; assay: Antiviral activity against Coxsackievirus B4 in human HeLa cells assessed as protection against virus-induced cytopathicity; type: functional, organism-based; conditions: Enterovirus B; method in brief: as §1
[30] = system: Vesicular stomatitis virus; assay: Antiviral activity against VSV in human HEL cells assessed as protection against virus-induced cytopathicity; type: functional, organism-based
[31] = system: Felid alphaherpesvirus 1; assay: Antiviral activity against Feline herpesvirus in feline […] cells assessed as inhibition of virus-induced cytopathicity; type: functional, organism-based
[32] = Cytotoxicity against human HeLa cells assessed as drug level causing microscopically detectable alteration of normal cell morphology after 3 days; type: cell-based; method in brief: as §5
[33] = system: Influenza B virus; assay: Antiviral activity against influenza B virus in MDCK cells assessed as reduction of virus-induced cytopathicity by MTS method; type: functional, organism-based
[34] = system: Coxsackievirus B4; assay: Antiviral activity against Coxsackievirus B4 in african green monkey Vero cells assessed as protection against virus-induced cytopathicity; type: functional, organism-based; conditions: Enterovirus B; method in brief: as §1
[35] = system: Human alphaherpesvirus 2; assay: Antiviral activity against HSV2 G in human HEL cells assessed as protection against virus-induced cytopathicity; type: functional, organism-based; conditions: Human alphaherpesvirus 2, strain G; method in brief: as §1
[36] = system: Sindbis virus; assay: Antiviral activity against Sindbis virus in african green monkey Vero cells assessed as protection against virus-induced cytopathicity; type: functional, organism-based; method in brief: as §1

Structure (SMILES)	EC50 [1] [µM]	EC50 [2] [µM]	IC50 [3] [µM]	EC50 [4] [µM]	EC50 [5] [µM]	EC50 [6] [µM]	EC50 [7] [µM]	EC50 [8] [µM]	IC50 [9] [µM]	EC50 [10] [µM]	EC50 [11] [µM]	IC50 [12] [µM]	EC50 [13] [µM]	EC50 [14] [µM]	CC50 [15] [µM]	EC50 [16] [µM]	EC50 [17] [µM]	EC50 [18] [µM]	MCC at 72 h [19] [µM]	IC50 [20] [µM]	further results
Cc1cc(C)cc(S(=O)(=O)c2c(C(=O)NC(C)CC(N)=O)[nH]c3ccc(Cl)c(F)c23)c1 (configuration not stated)	> 20	> 4	42	> 4	> 20	20	> 4	> 20	> 40	> 20	> 20	3.39	> 4	> 10	6.2	> 4	0.0046	> 20	100	27	IC50 [21]: 0.39 µM; MCC at 72 h [22]: 100 µM; EC50 [23]: > 20 µM; IC50 [24]: 25 µM; EC50 [25]: > 20 µM; IC50 [26]: 0.359 µM; CC50 [27]: 42.6 µM; MCC [28]: 20 µM; EC50 [29]: 9 µM; EC50 [30]: > 20 µM; EC50 [31]: > 20 µM; MCC at 72 h [32]: 100 µM; EC50 [33]: > 4 µM; EC50 [34]: > 20 µM; EC50 [35]: > 20 µM; EC50 [36]: > 20 µM
Cc1cc(C)cc(S(=O)(=O)c2c(C(=O)NCCS(N)(=O)=O)[nH]c3ccc(Br)cc23)c1	> 20	> 800	17	> 800	> 4	> 4	> 800	> 20	> 40	> 4	> 4	0.529	> 800	> 10	1.9	> 800	0.001	> 4	20	14	IC50 [21]: 0.013 µM; MCC at 72 h [22]: ≥ 20 µM; EC50 [23]: > 4 µM; IC50 [24]: 11 µM; EC50 [25]: > 20 µM; IC50 [26]: 0.002 µM; CC50 [27]: 11.9 µM; MCC [28]: 4 µM; EC50 [29]: ≥ 4 µM; EC50 [30]: > 4 µM; EC50 [31]: > 4 µM; MCC at 72 h [32]: 20 µM; EC50 [33]: > 800 µM; EC50 [34]: 12 µM; EC50 [35]: > 4 µM; EC50 [36]: > 20 µM
